Source: PubChem BioAssay (several laboratories)
Shown are actives, neighbours in structure and some others; about 2.9% of the full set was active somewhere.
PRMT1 FP inh = PRMT1 methyltransferase inhibitors, primary screen, biochemical, fluorescence polarization; 370,000 tested, 1.3% active; AID 652257, 2013; inhibition, % at 2.79 µM; recombinant PRMT1, activity-based probe fluorescence polarization; Protein arginine N-methyltransferase 1 (Homo sapiens), Q99873;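 active means inhibition above about 21% made by adding two undisclosed values, limit read from the data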
core dimer inh = inhibitors of HCV core protein dimerization, primary screen, biochemical, TR-FRET, high-throughput; TR-FRET GST/Flag-core106 dimerization, 1536-well; inhibition, % at 5 µM; 300,000 tested, 0.33% active;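 active means inhibition above the mean of all tested compounds plus 3 SD, set per screening campaign, cut at about 45% in these data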
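assay system = GST-tagged and Flag-tagged HCV core protein residues 1-106 | controls = unlabelled core106 and no-GST-core106 wells | incubation = compound-protein-antibody incubation 4 h at 22.5 °C | probe or stimulus = Eu donor and XL665 acceptor anti-tag antibodies | read-out = % inhibition based on acceptor/donor emission ratio | signal = TR-FRET 671 and 617 nm emission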
ABHD5 PLIN5 PPI = ABHD5-PLIN5 interaction inhibitors, primary screen, cell lysate, split luciferase complementation, luminescence; AID 602281, 2012; inhibition, % at 4 µM; Split G. princeps luciferase complementation, 4 h; Perilipin-5 (Homo sapiens) + 1-acylglycerol-3-phosphate O-acyltransferase ABHD5 (Homo …; 360,000 tested, 0.78% active;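 active means inhibition above the mean inhibition across every tested compound plus 3 SD, cut at about 22% in these data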;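 further: 0% = DMSO only wells and the 100% control is not disclosed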
A3G deaminase = APOBEC3G DNA deaminase inhibitors, primary screen, biochemical, fluorescence, single-stranded DNA substrate, uHTS; recombinant A3G, ssDNA deamination FAM/TAMRA fluorescence; AID 493012, 2011; DNA dC->dU-editing enzyme APOBEC-3G (Homo sapiens), Q9HC16; inhibition, % at 20 µM; 330,000 tested, 0.28% active;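 active means inhibition of at least 40% at 20 µM, with no more than 30% in the related APOBEC3A deaminase screen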;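 further: plate controls were DMSO wells with A3G for no effect and wells lacking A3G enzyme for full effect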
HCV NS3 hel inh = inhibitors of HCV NS3 helicase, primary screen, biochemical, Cy5 molecular beacon fluorescence. Hepatitis C virus NS3 helicase. NS3 helicase DNA unwinding. inhibition, % at 10.9 µM. 290,000 tested, 0.56% active;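 active means inhibition above the mean of all tested compounds plus 3 SD, set per campaign, cut at about 35% in these data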;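 further: 0% = DMSO wells and 100% = thioflavine S control wells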
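assay system = NS3 helicase fragment of HCV | buffer or medium = MOPS pH 6.5, MgCl2, DTT, Tween20, BSA | timing = 60 min unwinding reaction at 25 °C after ATP addition | signal = Cy5 beacon fluorescence read at start and 1 h | read-out basis = % inhibition of unwinding | control set = low DMSO, high thioflavine S at 110 µM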
APOBEC3A inh = APOBEC3A ssDNA deaminase inhibitors, primary screen, selectivity assay for APOBEC3G inhibitor project, biochemical, FAM/TAMRA oligo cleavage fluorescence | recombinant A3A, FAM/TAMRA ssDNA deamination fluorescence | inhibition, % at 20 µM | 330,000 tested, 0.41% active;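 active means at least 40% inhibition at 20 µM here, with at most 30% in a related deaminase screen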;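 further: plate controls were A3A with DMSO for no effect and wells lacking A3A enzyme for full effect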
Target sequence (P31941 whole entry, looked up): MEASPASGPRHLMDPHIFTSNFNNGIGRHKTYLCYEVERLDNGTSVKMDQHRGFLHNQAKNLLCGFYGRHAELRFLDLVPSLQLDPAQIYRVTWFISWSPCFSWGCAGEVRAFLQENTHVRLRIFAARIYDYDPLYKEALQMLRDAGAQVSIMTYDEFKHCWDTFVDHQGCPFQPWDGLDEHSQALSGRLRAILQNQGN
APOBEC3G confirm = APOBEC3G deaminase inhibitor retest, confirmation, biochemical, fluorescence, single-stranded DNA substrate, single concentration; shares compounds with A3G deaminase; recombinant A3G ssDNA deaminase, UDG/FAM-TAMRA fluorescence; inhibition, % at 20 µM; 890 tested, 72% active;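 active means inhibition reaching a set limit in any replicate at 20 µM, the limit being 80% of the first screen's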
UDG ctr A3G = E. coli UDG inhibitors, confirmation, counter-screen for APOBEC3G inhibitor project, biochemical, single concentration, fluorescence, FAM/TAMRA oligo. AID 504715, 2011. 710 tested, under 10 active. inhibition, % at 20 µM. UDG counterscreen. shares compounds with A3G deaminase;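 active means compounds giving 40% or more inhibition at 20 µM in any one of the three replicates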;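 further: plate controls were DMSO wells with UDG and oligo for no effect and DMSO wells lacking both for full effect; inhibitors lower the FAM signal released by uracil excision and alkaline cleavage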
Target sequence (P12295 whole entry, looked up): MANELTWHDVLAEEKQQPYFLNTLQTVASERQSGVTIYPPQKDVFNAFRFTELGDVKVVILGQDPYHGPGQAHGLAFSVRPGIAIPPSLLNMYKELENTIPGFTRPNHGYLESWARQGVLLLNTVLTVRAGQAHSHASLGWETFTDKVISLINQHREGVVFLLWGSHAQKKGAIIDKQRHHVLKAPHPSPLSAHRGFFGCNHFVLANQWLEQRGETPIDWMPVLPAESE
ABHD5 PLIN5 conf = ABHD5-PLIN5 interaction inhibitors, confirmation, biochemical, luminescence | 2,200 tested, 67% active | inhibition, % at 4 µM | shares compounds with ABHD5 PLIN5 PPI; in the data active means inhibition above about 23%;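 further: 0% = DMSO vehicle wells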
HNF4 split-luc = HNF4 dimerization inhibitors, counter-screen for ABHD5-PLIN5 interaction inhibitor project, biochemical, split-luciferase complementation, luminescence; shares compounds with ABHD5 PLIN5 PPI; inhibition, % at 4 µM; 2,200 tested, 77% active;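 active means mean inhibition across replicate wells exceeding the computed hit threshold, cut at about 13% in these data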;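 further: light from luciferase halves that rejoin when HNF4 fusion proteins dimerize; 0% = DMSO only wells and the 100% control is not given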
PRMT1 confirm = PRMT1 methyltransferase inhibitors, confirmation, biochemical, fluorescence polarization, triplicate; shares compounds with PRMT1 FP inh; recombinant His-PRMT1, activity-based probe fluorescence polarization; inhibition, % at 2.79 µM; 3,300 tested, 42% active; AID 687036, 2013;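 active means mean inhibition across replicates above the hit cutoff derived for the earlier primary screen, cut at about 22% in these data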
Active calls of the source: *; · = no result shown.

SMILES	PRMT1 FP inh	core dimer inh	ABHD5 PLIN5 PPI	A3G deaminase	HCV NS3 hel inh	APOBEC3A inh	APOBEC3G confirm	UDG ctr A3G	PRMT1 confirm	others
CC(C)(C)c1cc(C(=S)N2CCN(CCO)CC2)cc(C(C)(C)C)c1O	27*	-3	-2	61*	-15	3	56*	-5	19
Cc1ccc(Sc2c(C)[nH]n(C(C)(C)C)c2=O)cc1	1	-3	-6	-11	1	-2	·	·	·
CCOC(=O)C(CC)c1cc2n(c(=O)c1C#N)CCC21OCCO1 (centres undefined)	0	·	-6	·	·	·	·	·	·
COc1cc(-c2nc(=S)[nH][nH]2)cc(OC)c1OC	34*	-2	4	62*	1	-5	94*	-1	13
CN(C)c1ccc(/C=C/C(=O)c2cccnc2)cc1	-4	-7	14	-34	-1	-20	·	·	·
COc1cc(OC)c(C2CC(=O)N3CN(c4ccccc4C)CSC3=C2C#N)cc1OC (centres undefined)	29*	13	·	44*	14	0	29	·	80*
CC1CC2=C(NC(=S)NC2c2cccc(F)c2)/C(=C/c2cccc(F)c2)C1 (centres undefined)	14	·	6	·	-3	·	·	·	·
Nc1ccc(CCc2ccccn2)cc1	-5	·	5	·	·	·	·	·	·
COC(=O)[C@]12C[C@H](CC(=O)NCCCCc3ccccc3)C(=O)N(CCC3=CCCCC3)C1=C[C@H](C1CCCC1)O[C@@H]2C	3	·	·	·	·	·	·	·	·
COC(=O)C1=C(C)N(Cc2cccc(C(F)(F)F)c2)C(=NCc2ccccc2C(F)(F)F)NC1c1ccc(Cl)cc1 (centres undefined)	-4	·	·	·	·	·	·	·	·
CCn1c(C)c(CS(=O)(=O)c2ccccc2)[nH]c1=O	69*	-3	34*	49*	-2	0	87*	-3	73*	ABHD5 PLIN5 conf=57*;HNF4 split-luc=77*
O=C1/C(=C\c2cccc(O)c2O)SC(=S)N1Cc1ccccc1	94*	-2	-10	62*	13	2	59*	-3	14
CCN(CC)c1ccc(/C=N/NC(=O)OC(C)(C)C)cc1	-3	-10	-1	6	-12	0	·	·	·
CCOC(=O)c1ccc(NC(=O)CC2Sc3ncnn3C2=O)cc1 (centres undefined)	55*	-1	8	42*	15	-3	50*	1	69*
O=S(=O)(Nc1ccc(O)c(NS(=O)(=O)c2ccccc2)c1)c1ccccc1	31*	-3	1	50*	-6	2	69*	-2	12
